Results gathered from unrelated publications.
Each line is one published result; the experiments were not run side by side.
PIK3C2B: Phosphatidylinositol 4-phosphate 3-kinase C2 domain-containing subunit beta (PIK3C2B, Homo sapiens, UniProt O00750)
UCK1: UCK1 (Homo sapiens, UniProt Q9HA47)
Nectin-4: Nectin-4 (Homo sapiens, UniProt Q96NY8)

SMILES	target	assay	Kd [nM]
CC(=O)N[C@H](C(=O)N1C[C@H](O)C[C@H]1C(=O)NCc1ccc(-c2scnc2C)cc1)C(C)(C)SCCCCCCNC(=O)C[C@@H]1N=C(c2ccc(Cl)cc2)c2c(sc(C)c2C)-n2c(C)nnc21	Bromodomain-containing protein 3, BD2 (BRD3, Homo sapiens, UniProt Q15059)	binding, ITC	39
C=CC(=O)N1CCC(C(=O)N(C)CC(=O)N2CCN(c3nc(-c4cnc(N)nc4C(F)F)nc(N4CCOCC4)n3)CC2)CC1	PIK3C2B	binding, competition with immobilised ligand	155
Cc1cnc(-c2ccc(-c3ccc(NC(=O)Nc4c(F)cc(F)cc4F)cc3F)c3c2C(=O)NC3)[nH]1	Cytoplasmic tyrosine-protein kinase BMX (BMX, Homo sapiens, UniProt P51813)	binding, competition with immobilised ligand	14
CCC(=O)N1CCC(C(=O)N(C)CC(=O)N2CCN(c3nc(-c4cnc(N)nc4C(F)F)nc(N4CCOCC4)n3)CC2)CC1	PIK3C2B	binding, competition with immobilised ligand	365
Nc1ccn([C@@H]2O[C@H](CO)[C@@H](O)[C@H]2O)c(=O)n1	UCK1	binding, fluorescence	15.9
O=C(CCCCCCC(=O)Nc1ccc([C@H]2O[C@@H](CSc3nc(-c4ccccc4)c(-c4ccccc4)o3)C[C@@H](c3ccc(CO)cc3)O2)cc1)NO	Histone deacetylase 2 (HDAC2, Homo sapiens, UniProt Q92769)	cell-free assay	> 30200
CCCC[C@@H]1NC(=O)[C@H](Cc2ccc(O)cc2)NC(=O)[C@@H]2CCCN2C(=O)[C@H](CC(=O)O)NC(=O)[C@H](C)NC(=O)[C@H](Cc2ccccc2)NC(=O)[C@@H]2CSCCC(=O)N3CN(CN(C3)C(=O)CCSC[C@@H](C(=O)N[C@@H](C)C(N)=O)NC1=O)C(=O)CCSC[C@H](NC(C)=O)C(=O)N[C@@H](CC(C)(C)C)C(=O)N1CCC[C@H]1C(=O)N[C@@H](CCC(=O)O)C(=O)N[C@H](CCCCNC(=O)CCc1cn(CCOCCOCCOCCOCCOCCC(=O)N[C@H]3CSCCC(=O)N4CN5CN(C4)C(=O)CCSC[C@H](NC(=O)[C@@H](CC(=O)O)NC(=O)[C@H](Cc4cccc6ccccc46)NC(=O)[C@@H]4CCCN4C3=O)C(=O)N[C@@H](CCSC)C(=O)N[C@@H](CCCCNC(=N)N)C(=O)N[C@@H](CC(=O)O)C(=O)N[C@@H](Cc3c[nH]c4ccccc34)C(=O)N[C@@H](CO)C(=O)N[C@@H]([C@@H](C)O)C(=O)N3CCC[C@H]3C(=O)N3C[C@H](O)C[C@H]3C(=O)N[C@@H](Cc3c[nH]c4ccccc34)C(=O)N[C@H](C(N)=O)CSCCC5=O)nn1)C(=O)N1CCC[C@H]1C(=O)N[C@@H](Cc1ccc(O)cc1)C(=O)N2	Nectin-4	binding, SPR	1.8
Cc1cc(Nc2cc3ncccc3c(N[C@@H]3C[C@H]4CC[C@@H](C3)N4CCC#N)n2)n[nH]1	Serine/threonine-protein kinase 16 (STK16, Homo sapiens, UniProt O75716)	binding, competition with immobilised ligand	110
CCCCCC(C)=O	Or85b (Drosophila melanogaster, UniProt Q9VHQ7)	binding, MST	~800
CCCC[C@@H]1NC(=O)[C@H](Cc2ccc(O)cc2)NC(=O)[C@@H]2CCCN2C(=O)[C@H](CCC(=O)O)NC(=O)[C@H](C)NC(=O)[C@H](Cc2ccccc2)NC(=O)[C@@H]2CSCCC(=O)N3CN(CN(C3)C(=O)CCSC[C@H](NC(C)=O)C(=O)N[C@@H](CC(C)(C)C)C(=O)N3CCC[C@H]3C(=O)N[C@@H](CCC(=O)O)C(=O)N[C@H](CCCCNC(=O)CCc3cn(CCOCCOCCOCCN(CCOCCOCCOCCC(=O)N[C@H]4CSCCC(=O)N5CN6CN(C5)C(=O)CCSC[C@H](NC(=O)[C@@H](CC(=O)O)NC(=O)[C@H](Cc5cccc7ccccc57)NC(=O)[C@@H]5CCCN5C4=O)C(=O)N[C@@H](CCSC)C(=O)N[C@@H](CCCCNC(=N)N)C(=O)N[C@@H](CC(=O)O)C(=O)N[C@@H](Cc4c[nH]c5ccccc45)C(=O)N[C@@H](CO)C(=O)N[C@@H]([C@@H](C)O)C(=O)N4CCC[C@H]4C(=O)N4C[C@H](O)C[C@H]4C(=O)N[C@@H](Cc4c[nH]c5ccccc45)C(=O)N[C@H](C(N)=O)CSCCC6=O)CCOCCOCCOCCn4cc(CCC(=O)NCCCC[C@H]5NC(=O)[C@H](CCC(=O)O)NC(=O)[C@@H]6CCCN6C(=O)[C@H](CC(C)(C)C)NC(=O)[C@@H](NC(C)=O)CSCCC(=O)N6CN7CN(C6)C(=O)CCSC[C@H](NC(=O)[C@H](Cc6ccc(O)cc6)NC(=O)[C@@H]6CCCN6C5=O)C(=O)N[C@@H](Cc5ccccc5)C(=O)N[C@@H](C)C(=O)N[C@@H](CCC(=O)O)C(=O)N5CCC[C@H]5C(=O)N[C@@H](Cc5ccc(O)cc5)C(=O)N[C@@H](CCCC)C(=O)N[C@H](C(N)=O)CSCCC7=O)nn4)nn3)C(=O)N3CCC[C@H]3C(=O)N[C@@H](Cc3ccc(O)cc3)C(=O)N2)C(=O)CCSC[C@@H](C(N)=O)NC1=O	Nectin-4	binding, SPR	2.7
CCN(CC)c1ccc2cc(C(=O)NCCNC(=O)c3ccc(-c4cc(-c5ccc(C#N)cc5)nc(-c5ccco5)c4)cc3)c(=O)oc2c1	Myc proto-oncogene protein (MYC, Homo sapiens, UniProt P01106)	binding, SPR	151
Nc1ncnc2c1ncn2[C@@H]1O[C@H](COP(=O)(O)O)[C@@H](O)[C@H]1O	Adenylosuccinate lyase (ADSL, Homo sapiens, UniProt P30566)	binding, ITC	54000
[N-]=[N+]=N[C@@H]1[C@H](O)[C@@H](CO)O[C@H]1n1ccc(N)nc1=O	UCK1	binding, fluorescence	65.7
CC#CC(=O)N1CC[C@@H](n2cc(-c3ccc(Oc4c(F)cccc4F)cc3)c3c(N)n[nH]c(=O)c32)C1	Tyrosine-protein kinase TXK (TXK, Homo sapiens, UniProt P42681)	binding, competition with immobilised ligand	136
NC(=O)C1=CN([C@@H]2O[C@H](COP(=O)(O)OP(=O)(O)OC[C@H]3O[C@@H](n4cnc5c(N)ncnc54)[C@H](OP(=O)(O)O)[C@@H]3O)[C@@H](O)[C@H]2O)C=CC1	ZMO1885 (Zymomonas mobilis, UniProt Q5NLA1, Y343W)	binding	702000
NC(=O)c1ncn([C@@H]2O[C@H](COP(=O)(O)O)[C@@H](O)[C@H]2O)c1N	Adenylosuccinate lyase (ADSL, Homo sapiens, UniProt P30566, R303C)	binding, ITC	122000
CCC(=O)N1CCC(C(=O)NCC(=O)N2CCN(c3nc(-c4cnc(N)nc4C(F)F)nc(N4CCOCC4)n3)CC2)CC1	PIK3C2B	binding, competition with immobilised ligand	85
